DNMT1 inh = human DNMT1 methyltransferase inhibitors, primary screen, biochemical, molecular beacon, fluorescence, HinP1I cleavage, uHTS. DNA (cytosine-5)-methyltransferase 1 (Homo sapiens), P26358. inhibition (reported as % activation of signal), % at 10 µM. hit rate 0.83% among 360,000. AID 588458, 2011; in the data active means inhibition above about 50%
Scp-1 inhibitor = Scp-1 phosphatase inhibitors, primary screen, biochemical, colorimetric, uHTS; Carboxy-terminal domain RNA polymerase II polypeptide A small phosphatase 1 (Homo …; Recombinant Scp1, phosphopeptide, malachite green phosphate absorbance; inhibition, % at 20 µM; hit rate 0.88% among 340,000;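 active means inhibition above about 50% at 20 µM, limit read from the data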
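Test system: SCP-1 phosphatase catalytic domain, residues 76-261 | Compound dosing: One concentration, 20 µM, with 1.0% DMSO | Schedule: 45 min room-temperature reaction, 5 min colour, 30 min stabiliser | Detection: Absorbance at 630 nm | Read-out basis: % inhibition of SCP-1 phosphate liberation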
SUMO1 PPI mod = modulators of SUMO1 protein-protein interactions, primary screen, biochemical, uHTS; SUMO1 binding to a labelled peptide, TR-FRET, 1 h; Small ubiquitin-related modifier 1 (Homo sapiens), P63165; hit rate 0.33% among 360,000; inhibition, % at 20 µM; in the data active means inhibition above about 37%
Target sequence (P63165 whole entry, looked up): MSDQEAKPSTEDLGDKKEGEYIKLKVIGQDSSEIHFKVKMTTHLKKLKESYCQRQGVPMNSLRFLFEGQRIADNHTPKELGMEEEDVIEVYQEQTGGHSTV
GRK2 aptamer HTS = compounds blocking aptamer binding on GRK2 – biochemical, human GRK2, bead flow cytometry, HTS, primary screen. Beta-adrenergic receptor kinase 1 (Homo sapiens), P25098. FAM-aptamer displacement from GRK2. inhibition of aptamer binding, % at 10 µM. hit rate 0.59% among 330,000;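 active means inhibition of aptamer binding above 40%, roughly 3 SD of noise, on plates passing a quality check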;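 further: median bead fluorescence of bound FAM aptamer so fluorescent compounds give negative values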
LMPTP inh = LMPTP phosphatase inhibitors, primary screen, biochemical, fluorescence intensity, uHTS; Low molecular weight phosphotyrosine protein phosphatase (Homo sapiens), P24666; recombinant LMPTP-A, OMFP fluorogenic substrate; inhibition, % at 20 µM; hit rate 0.22% among 360,000;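 active means compounds that cut the enzyme signal by at least half of the control window in the single-dose screen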
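Test system: LMPTP-A phosphatase enzyme; input: 0.625 nM LMPTP-A final; reagent: OMFP substrate, 400 µM final; compound dosing: 20 µM single dose, 3% DMSO; incubation: 50 min dark incubation at room temperature; measured by: endpoint fluorescence intensity from OMFP dephosphorylation; measure: % inhibition relative to no-enzyme and uninhibited control wells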
STEP block = STEP phosphatase inhibitors, primary screen, biochemical, fluorescence intensity, uHTS; AID 588621, 2011; Tyrosine-protein phosphatase non-receptor type 5 (Homo sapiens), P54829; recombinant STEP, OMFP fluorogenic substrate; inhibition, % at 20 µM; hit rate 0.25% among 360,000;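 active means inhibition at 20 µM, scaled per plate between control wells, above about 37%, limit read from the data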
Target sequence (P54829 whole entry, looked up): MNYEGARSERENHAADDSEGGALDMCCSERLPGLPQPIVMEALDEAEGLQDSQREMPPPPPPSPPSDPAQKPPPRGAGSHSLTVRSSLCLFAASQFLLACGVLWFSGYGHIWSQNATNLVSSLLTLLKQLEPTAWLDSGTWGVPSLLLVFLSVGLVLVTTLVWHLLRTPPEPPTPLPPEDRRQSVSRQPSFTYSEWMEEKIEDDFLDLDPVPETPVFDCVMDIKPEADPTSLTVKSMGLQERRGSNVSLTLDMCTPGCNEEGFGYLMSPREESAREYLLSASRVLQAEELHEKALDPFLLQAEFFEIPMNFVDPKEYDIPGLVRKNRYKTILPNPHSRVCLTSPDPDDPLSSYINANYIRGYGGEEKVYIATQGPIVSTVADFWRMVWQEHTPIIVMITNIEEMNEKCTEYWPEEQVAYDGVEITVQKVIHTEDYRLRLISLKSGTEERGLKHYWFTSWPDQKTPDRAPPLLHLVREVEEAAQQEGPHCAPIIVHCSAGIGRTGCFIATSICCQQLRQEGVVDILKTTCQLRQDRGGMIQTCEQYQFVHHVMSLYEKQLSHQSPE
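Assay system: isolated STEP enzyme. Buffer or medium: pH 6.0 Bis-Tris with DTT and Tween 20. Also added: fluorogenic phosphatase substrate OMFP at 25 µM final. Dosing: 20 µM, 1% DMSO. Timing: 20 min reaction, room temperature, in the dark. Measured by: fluorescence intensity, excitation 480 nm, emission 540 nm. Evaluation: normalized % inhibition.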
Scp-1 conf = Scp-1 phosphatase inhibitors, retest, confirmation, biochemical, colorimetric, single concentration; shares compounds with Scp-1 inhibitor; recombinant SCP-1 catalytic domain, phosphate release, malachite green absorbance; inhibition, % at 20 µM; hit rate 61% among 2,500; AID 540281, 2011
MG interference = colorimetric readout interference by compounds, confirmation, artefact control for Scp-1 inhibitor project, biochemical, single concentration; shares compounds with Scp-1 inhibitor; Colorimetric interference counterscreen, malachite green absorbance 630 nm; apparent inhibition (interference), % at 20 µM; 2,500 tested, under 10 active; AID 540313, 2011;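 further: compounds added after enzyme reaction finished so only phosphate colour detection is probed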
Scp1 DSF = Scp-1 binding by thermal shift, confirmation, orthogonal assay for Scp-1 inhibitor project, biophysical, differential scanning fluorimetry; shares compounds with Scp-1 inhibitor; Recombinant SCP1, Sypro Orange thermal shift Tm; thermal shift relative to vanadate control, % at 40 µM; hit rate 25% among 1,500; AID 540329, 2011;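 active means substances whose mean melting-temperature shift, as a percentage of the reference inhibitor's shift, reaches about 5.3%, limit read from the data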
Hits are given with their value; - = inactive; . = no result given. Most compounds without a hit are left out; they make up all but 2.1% or so of the library.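 How the source made its calls, unless noted: active means inhibition of at least 30% at 20 µM; inactive means the rest.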

SMILES | DNMT1 inh | Scp-1 inhibitor | SUMO1 PPI mod | GRK2 aptamer HTS | LMPTP inh | STEP block | Scp-1 conf | MG interference | others
Clc1ccc(Cn2ncc3c(N4CCN(c5ccccc5)CC4)ncnc32)cc1 | - | . | - | . | - | - | . | .
NC(=S)N/N=C/c1coc2cc(Br)ccc2c1=O | - | - | - | - | - | - | . | .
COc1ccccc1NC(=O)C(=N\O)/C(C)=N/O | - | 75 | - | - | - | - | 30 | - | Scp1 DSF=-
COc1cccc(OCCOc2ccc(/C=C3/SC(=S)NC3=O)cc2)c1 | - | 56 | - | - | - | - | - | -
COc1ccc(/C=C2\C(=O)NCC(=O)N2C)cc1 | - | 89 | - | - | - | - | - | -
O=C(COC(=O)CCCC1=NS(=O)(=O)c2ccccc2N1)Nc1ccc(Br)cc1 | - | 51 | - | - | - | - | - | -
CCOC(=O)CCC1(C(=O)OC)C(=O)CCCCCC=C1C(=O)OC (stereo not given) | - | . | - | . | - | - | . | .
COc1ccc(NC(C)=[N+](C)CCNS(=O)(=O)c2ccc(Cl)cc2)cc1 | - | 96 | - | - | - | - | 93 | - | Scp1 DSF=-
O=C1c2c(O)cccc2C(C2OC(CO)[C@@H](O)[C@H](O)[C@H]2O)c2cc(CO)cc(O)c21 (stereo not given in full) | - | - | - | - | - | - | . | .
C(=C\c1ccccc1)/CN1CCN(C(c2cccc3ccccc23)c2nnnn2C2CCCC2)CC1 (stereo not given) | - | . | - | . | - | - | . | .
COc1cc(/C=C/c2cc[n+](C)cc2)ccc1OCC(=O)Nc1ccccc1 | - | 77 | - | - | - | - | 89 | - | Scp1 DSF=-
O=C(/C=C/[C@H]1O[C@@H](n2cnc3c(NC(=O)c4ccccc4)ncnc32)[C@H](O)[C@@H]1O)NCc1ccc2c(c1)OCO2 | - | . | - | . | - | - | . | .
Cc1nc(CNC(=O)c2ccccc2OC2CCN(S(C)(=O)=O)CC2)cs1 | - | 61 | - | - | - | - | - | -
Cc1ccc(S(=O)(=O)N2C[C@H]3N(C(=O)OC(C)C)N(C(=O)OC(C)C)C[C@H](OC(=O)Nc4c(C)noc4C)[C@@]3(O)C2)cc1 | - | . | - | . | - | - | . | .
O=S(=O)(CCNCc1ccco1)NC1CCCCC1 | - | - | - | . | - | - | . | .
CC(C)N1CC(C(=O)Nc2ccc(C#N)cc2)CC1=O (stereo not given) | - | - | - | - | - | - | . | .
C=CCn1c(SCC(=O)N2CCC(C)CC2)nc2c([nH]c3ccccc32)c1=O | - | . | - | . | - | - | . | .
COc1ccc(C#Cc2cnc3c(c2)C(=O)N([C@@H](C)CO)C[C@@H](C)[C@@H](CN(C)CC2CCOCC2)O3)cc1 | - | . | - | . | - | - | . | .
COCCOC(=O)c1c(NC(=O)CN(C)c2ccccc2)sc(C(N)=O)c1C | - | - | - | - | - | - | . | .
O=[N+]([O-])c1ccc(C(O)C[n+]2ccccc2)cc1 (stereo not given) | - | 96 | - | . | - | - | - | -
Cc1c(C(=O)Nc2ccc(F)cc2)cn2c(nc3ccccc32)c1C#N | - | - | - | - | - | - | . | .
CC1=C(C(=O)N(C(C)C)C(C)C)CC(CC(=O)NCCN2CCOCC2)C(=O)N1CCC1=CCCCC1 (stereo not given) | - | . | - | . | - | - | . | .
CC(C(=O)N1CCCCC1)N1CCN(S(=O)(=O)c2ccc(Cl)cc2)CC1 (stereo not given) | - | 97 | - | - | - | - | 78 | - | Scp1 DSF=-
CC(=O)c1ccc(Nc2nc(CN)cs2)cc1 | - | . | - | . | - | - | . | .
CC(C)NC(=O)C1(C)CCN1Cc1ccc(Cl)cc1 (stereo not given) | - | . | - | . | - | - | . | .
SMILES | DNMT1 inh | Scp-1 inhibitor | SUMO1 PPI mod | GRK2 aptamer HTS | LMPTP inh | STEP block | Scp-1 conf | MG interference | others
COC(=O)c1ccc(C(=O)Nc2ccc3nc(-c4cccnc4)[nH]c3c2)cc1 | - | - | - | - | - | - | . | .
COCCNC(=O)c1noc2c1CCc1cc(OC)ccc1-2 | - | - | - | - | - | - | . | .
CCc1nnc(NC(=O)C2(C)COC(c3ccccc3)OC2)s1 (stereo not given) | - | 54.6 | - | - | - | - | - | -
FC(F)(F)c1cnc(C(c2ccccc2)c2ncn[nH]2)c(Cl)c1 (stereo not given) | - | 98 | - | - | - | - | - | -
OC[C@@H]1CN(Cc2cccnc2)C[C@H](n2cnc3c(N4CCN(c5ccccc5)CC4)ncnc32)O1 | - | . | - | . | - | - | . | .
CCOC(=O)/C=C1\CC(C(=O)OCC)Oc2c(OC)cccc21 (stereo not given) | - | 103 | - | - | - | - | 67 | - | Scp1 DSF=-
COc1ccc(-c2cc(C(=O)NN)[nH]n2)cc1 | - | - | - | - | - | - | . | .
Cc1ccc2nc(-c3ccc(N4C(=NC(=O)CCC(=O)O)SC5CS(=O)(=O)CC54)cc3)sc2c1 (stereo not given) | 56 | 51 | - | - | - | - | 55 | - | Scp1 DSF=-
COc1ccc(-c2nc3ccccc3n(CC(C)C)c2=O)cc1 | . | . | - | . | - | . | . | .
CC(=O)c1ccc(C(=O)Nc2nnc(-c3ccc(Cl)cc3)o2)cc1 | - | 54 | - | - | - | - | 43 | - | Scp1 DSF=-
CC(=O)Nc1ccc(S(=O)(=O)NCC(=O)NNC(=O)COc2c(C)cccc2C)cc1 | - | - | - | - | - | - | . | .
C[N+]1(C2CCC3CCCC2C3O)CCCCC1 (stereo not given) | - | 96 | - | - | - | - | 78 | - | Scp1 DSF=-
N#CC1=C(SCC(=O)Nc2ccc(C(=O)O)cc2)NC(=O)CC1c1ccco1 (stereo not given) | - | 52 | - | - | - | - | 46 | - | Scp1 DSF=-
O=C(CSc1nc(-c2ccc(F)cc2)cs1)NC(=O)NCc1ccco1 | - | 73.9 | - | - | - | - | 39.1 | - | Scp1 DSF=-
Cc1ccc(S(=O)(=O)N[C@H](C(=O)OCC(=O)NC(=O)NCc2ccco2)C(C)C)cc1 | - | 62 | - | - | - | - | - | -
CN1CCCC(C)(C(=O)Nc2cccc(Oc3ccccc3)c2)C1 (stereo not given) | - | . | - | . | - | - | . | .
